Assay outcomes (PubChem)
Compounds with a hit are over-represented: about 2.4% of the library has one in this group of screens.
PfM18AAP inh-1 = blocks P. falciparum M18 aspartyl aminopeptidase. 290,000 tested, 1.2% active. inhibition, % at 7.35 µM. AID 1822. recombinant PfM18AAP, H-Glu-NHMec fluorogenic cleavage;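 active means inhibition above the campaign mean inhibition over all tested compounds plus 3 SD, cut at about 28% in these data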;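 further: 0% = plate median of test compound wells and 100% = 2 mM ZnCl2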
PfG6PD inh = PfG6PD (Plasmodium falciparum) enzyme inhibition | PfGluPho enzyme, NADPH resazurin-diaphorase fluorescence | inhibition, % at 20 µM | 350,000 tested, 0.78% active | AID 504690;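 active means inhibition reaching at least a set limit at 20 µM in the primary screen, cut at about 59% in these data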;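 further: 0% = DMSO wells with substrate and 100% = DMSO wells lacking glucose-6-phosphate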
UBC9 SUMO inh = SUMOylation inhibition. HTRF SUMOylation assay, SAE1/SAE2 + UBC9, in vitro. inhibition, % at 35 µM. P63279. 290,000 tested, 0.36% active; in the data active means inhibition above about 50%, passing the limit was not always enough
Target sequence (P63279 whole entry, looked up): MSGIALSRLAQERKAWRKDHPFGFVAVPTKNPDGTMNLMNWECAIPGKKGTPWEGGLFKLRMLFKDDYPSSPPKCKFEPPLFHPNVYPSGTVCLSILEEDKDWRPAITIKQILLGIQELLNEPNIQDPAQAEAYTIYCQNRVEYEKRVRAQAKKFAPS
APOBEC3G inh = blocks human APOBEC3G single-stranded DNA deamination; Q9HC16; recombinant A3G, ssDNA deamination FAM/TAMRA fluorescence; inhibition, % at 20 µM; 330,000 tested, 0.28% active;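 active means inhibition of at least 40% at 20 µM, with no more than 30% in the related APOBEC3A deaminase screen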;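 further: plate controls were DMSO wells with A3G for no effect and wells lacking A3G enzyme for full effect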
Target sequence (Q9HC16 whole entry, looked up): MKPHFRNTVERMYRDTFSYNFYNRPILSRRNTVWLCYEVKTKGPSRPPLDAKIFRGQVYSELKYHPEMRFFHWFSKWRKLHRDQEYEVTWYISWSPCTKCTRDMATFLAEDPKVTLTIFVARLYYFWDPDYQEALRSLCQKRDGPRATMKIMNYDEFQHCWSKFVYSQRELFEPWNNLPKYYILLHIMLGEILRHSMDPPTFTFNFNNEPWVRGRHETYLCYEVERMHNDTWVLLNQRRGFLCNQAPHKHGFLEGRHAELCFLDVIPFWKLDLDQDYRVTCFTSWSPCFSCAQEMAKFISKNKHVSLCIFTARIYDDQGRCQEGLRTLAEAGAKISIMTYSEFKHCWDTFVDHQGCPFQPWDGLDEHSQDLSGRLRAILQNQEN
APOBEC3A inh = blocks human APOBEC3A ssDNA deamination | inhibition, % at 20 µM | recombinant A3A, FAM/TAMRA ssDNA deamination fluorescence | P31941 | 330,000 tested, 0.41% active;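 active means at least 40% inhibition at 20 µM here, with at most 30% in a related deaminase screen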;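 further: plate controls were A3A with DMSO for no effect and wells lacking A3A enzyme for full effect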
Target sequence (P31941 whole entry, looked up): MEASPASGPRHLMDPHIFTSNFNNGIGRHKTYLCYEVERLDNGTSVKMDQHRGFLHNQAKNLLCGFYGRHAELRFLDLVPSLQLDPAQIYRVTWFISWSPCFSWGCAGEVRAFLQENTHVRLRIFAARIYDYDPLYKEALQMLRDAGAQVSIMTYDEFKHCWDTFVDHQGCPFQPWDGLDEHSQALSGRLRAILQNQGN
HKDC1 inhibitor = blocks human hexokinase HKDC1 activity; AID 493160; recombinant HKDC1, G6PDH/diaphorase resazurin coupled fluorescence; inhibition, % at 20 µM; 340,000 tested, 0.16% active;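 active means inhibition above about 35% when tested at 20 µM, limit read from the data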;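 further: plate controls were DMSO wells with enzyme for no effect and DMSO wells lacking enzyme for full effect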
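Material – in-house recombinant HK5 (HKDC1) enzyme · Quantity – HKDC1 at 5 µg/mL · Buffer or medium – pH 8.0 Tris buffer with 10 mM MgCl2 · Reagent – glucose with 1 mM ATP · Dosing – single 20 µM dose · Times – reaction time 90 min, room temperature, protected from light · Technique – resorufin fluorescence at 613 nm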
PfM18AAP inh-2 = PfM18AAP inhibition, confirmation | shares compounds with PfM18AAP inh-1 | recombinant PfM18AAP, H-Glu-NHMec fluorogenic cleavage | inhibition, % at 7.35 µM | 2,400 tested, 28% active | AID 2170;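 active means mean inhibition over replicate wells above the hit cutoff set for the earlier primary screen, cut at about 29% in these data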;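 further: 0% = median of test compound wells and 100% = 2 mM ZnCl2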
CTSL1 confirm = counter-screen for PFM18AAP inhibitors: confirmation of human cathepsin L inhibitors; inhibition, % at 5.96 µM; shares compounds with PfM18AAP inh-1; 2,400 tested, under 10 active; purified cathepsin L1, Z-Leu-Arg-MCA fluorescence;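 active means average inhibition across replicates above the hit cutoff set in the earlier primary screen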;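 further: 0% = median of test compound wells and 100% = Z-Phe-Ala-diazomethylketone 1 µM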
APOBEC3G confirm = confirmation of human APOBEC3G DNA deaminase inhibitors | AID 493152 | inhibition, % at 20 µM | recombinant A3G ssDNA deaminase, UDG/FAM-TAMRA fluorescence | 890 tested, 72% active | shares compounds with APOBEC3G inh;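 active means inhibition reaching a set limit in any replicate at 20 µM, the limit being 80% of the first screen's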
UDG ctr A3G = inhibits E. coli UDG, flagging false APOBEC3G inhibitors; shares compounds with APOBEC3G inh; UDG counterscreen, FAM/TAMRA oligo fluorescence; inhibition, % at 20 µM; 710 tested, under 10 active; AID 504715;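 active means compounds giving 40% or more inhibition at 20 µM in any one of the three replicates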;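 further: plate controls were DMSO wells with UDG and oligo for no effect and DMSO wells lacking both for full effect; inhibitors lower the FAM signal released by uracil excision and alkaline cleavage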
HKDC1 act conf = confirmation of human HKDC1 activators | shares compounds with HKDC1 inhibitor | recombinant HKDC1, G6PDH/diaphorase resazurin fluorescence; active compounds read low | inhibition, % at 20 µM | 740 tested, 14% active;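 active means inhibition at or below a set negative limit, negative inhibition meaning the enzyme was activated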
PfG6PD confirm = confirmation of Plasmodium falciparum G6PD inhibitors. recombinant PfGluPho, NADPH-diaphorase-resazurin fluorescence. 2,400 tested, 34% active. shares compounds with PfG6PD inh. inhibition, % at 20 µM. AID 504753;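 active means inhibition of at least 50% at 20 µM in any single replicate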;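 further: 0% = DMSO with substrate and 100% = DMSO lacking glucose-6-phosphate substrate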
Diaphorase 10uM = diaphorase inhibition or oxidation at 10 uM NADPH. AID 504862. inhibition, % at 20 µM. shares compounds with PfG6PD inh. diaphorase-coupled resazurin reduction, fluorescence, NADPH 10 uM. 820 tested, 39% active;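 active means average inhibition reaching 50% or more with the compound at 20 µM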;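 further: resorufin red fluorescence formed as diaphorase reduces resazurin using NADPH; 0% = DMSO with enzyme and 100% = DMSO without enzyme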
Diaph ctr 30uM = inhibits diaphorase or oxidizes, flagging false PfG6PD hits; shares compounds with PfG6PD inh; Diaphorase/resazurin coupled assay, resorufin fluorescence, 30 uM NADPH; inhibition, % at 20 µM; 820 tested, 29% active; AID 504863;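 active means inhibition averaging 50% or more, tested at 20 µM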;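 further: 0% = DMSO with enzyme and 100% = DMSO wells lacking diaphorase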
Numbers without * were called inactive; . = no result shown.

SMILES | PfM18AAP inh-1 | PfG6PD inh | UBC9 SUMO inh | APOBEC3G inh | APOBEC3A inh | HKDC1 inhibitor | PfM18AAP inh-2 | CTSL1 confirm | PfG6PD confirm | Diaphorase 10uM | Diaph ctr 30uM | others
Cc1ccccc1OCC(=O)NCC(=O)OCC(=O)c1ccc([N+](=O)[O-])cc1 | 46* | 70* | 4 | 6 | -3 | -1 | -19 | -10 | 52* | -7 | -22
O=C(O)c1ccccc1NS(=O)(=O)c1cccc(-n2sc3ccccc3c2=O)c1 | 62* | 110* | 15 | 78* | 6 | 15 | 50* | -4 | 105* | -12 | -24 | APOBEC3G confirm=87*;UDG ctr A3G=-2
Cc1cc(C(=O)CSc2nnc(C3CC3)n2C2CC2)c(C)n1C(C)C | . | 43 | . | -6 | -5 | 2 | . | . | 19 | . | .
O=C(CNC(=O)c1cccs1)NCC(=O)OCC(=O)c1ccc([N+](=O)[O-])cc1 | 46* | 67* | 7 | -1 | 1 | 14 | -15 | -3 | 63* | 3 | -2
Oc1ccc(N2CCN(c3ncnc4sc(-c5ccccc5)cc34)CC2)cc1 | 44* | 72* | 27 | . | . | 4 | 10 | 0 | 23 | . | .
CN1CCN(C(=O)c2sc(=S)n(-c3ccccc3)c2N)CC1 | 49* | 82* | 5 | 66* | -4 | -5 | 17 | 6 | 83* | 19 | -7 | APOBEC3G confirm=81*;UDG ctr A3G=2
Cc1ccc(OC(=O)c2cccc(S(=O)(=O)N3CCCC3)c2)c(-n2nc3ccccc3n2)c1 | -6 | -3 | -7 | 1 | 1 | -2 | . | . | . | . | .
Cc1nn(C)c(Sc2ccccc2N)c1[N+](=O)[O-] | 39* | 64* | 8 | 6 | -5 | -9 | -13 | 0 | 15 | . | .
Cc1ccc2c(c1)-c1c(ssc1=S)C(C)(C)N2C(=O)c1ccco1 | 40* | 55 | 10 | 42* | 0 | -11 | -17 | -5 | . | . | . | APOBEC3G confirm=55*;UDG ctr A3G=-4
CC(=NNC(=O)c1ccncc1)c1ccc(O)cc1O | . | -38 | . | . | . | -40 | . | . | . | . | . | HKDC1 act conf=-4
NC(=O)CC[C@@H]1NC(=O)[C@H](Cc2ccc(O)cc2)NC(=O)c2cc([N+](=O)[O-])cc(F)c2OCC[C@@H](C(N)=O)NC1=O | 5 | 0 | 9 | -3 | 1 | -2 | . | . | . | . | .
CCc1nnc(NC(=O)c2cc(-c3ccccn3)nc3ccccc23)s1 | -2 | -20 | 14 | -11 | -1 | -3 | . | . | . | . | .
CCOC(=O)c1[nH]c2ccccc2c1N=CN(C)C | 10 | -4 | . | -5 | -4 | -8 | . | . | . | . | .
C=CCC(=O)N1CCCC(CCC(=O)NCc2ccccc2F)C1 (stereo not given) | 0 | 1 | 6 | -7 | 1 | -6 | . | . | . | . | .
CCN(CC)c1ccc(N=Cc2ccccc2[N+](=O)[O-])cc1 | 20 | 56 | 8 | -3 | 8 | 2 | . | . | . | . | .
COc1ccc(CCCc2nnc(SCC(=O)Nc3cc(C)ccc3C)o2)cc1 | 4 | -7 | -4 | -2 | 0 | 3 | . | . | . | . | .
O=C(CCCn1c(=S)[nH]c2ccsc2c1=O)Nc1ccc2c(c1)OCO2 | -3 | 22 | 2 | -3 | -8 | 6 | . | . | . | . | .
O=[N+]([O-])c1ccc(N/N=C/c2ccc(O)c(O)c2O)c(S(=O)(=O)N2CCOCC2)c1 | 37* | 66* | 40 | 6 | 17 | 38* | -29 | -7 | 62* | 30 | 28 | HKDC1 act conf=9
Cc1ccc(C(=O)NC2CC2)cc1S(=O)(=O)N1CCOCC1 | . | -8 | . | -7 | -4 | -1 | . | . | . | . | .
c1ccc(-c2nnnn2-c2ccccc2)cc1 | -7 | 4 | -5 | -7 | -7 | 0 | . | . | . | . | .
CN(Cc1c(C(=O)N/N=C/c2ccccc2)nnn1-c1nonc1N)C1CCCCC1 | 3 | 12 | 2 | -5 | -2 | -3 | . | . | . | . | .
O=C(NC1CCCCCC1)c1ccc[nH]c1=S | 53* | 34 | 13 | 55* | -1 | -4 | 0 | 0 | . | . | . | APOBEC3G confirm=66*;UDG ctr A3G=0
OCCN1CCN(C(=S)c2ccc(Cl)c(Cl)c2)CC1 | 49* | 64* | 10 | 38 | 0 | -3 | 5 | -5 | 53* | -13 | -1
O=C1c2cccc(O)c2C(=O)c2c(O)cccc21 | 18 | . | 10 | -1 | 6 | . | . | . | . | . | .
Oc1ccc(/C=N/NC(=S)Nc2cccnc2)c(O)c1 | 27 | -9 | -33 | -5 | 2 | -40 | . | . | . | . | . | HKDC1 act conf=15
SMILES | PfM18AAP inh-1 | PfG6PD inh | UBC9 SUMO inh | APOBEC3G inh | APOBEC3A inh | HKDC1 inhibitor | PfM18AAP inh-2 | CTSL1 confirm | PfG6PD confirm | Diaphorase 10uM | Diaph ctr 30uM | others
S=c1nc(C2COc3ccccc3O2)[nH][nH]1 (stereo not given) | 35* | 13 | -14 | 52* | 1 | -12 | 26 | 2 | . | . | . | APOBEC3G confirm=71*;UDG ctr A3G=-3
Nc1c(C(=O)N2CCOCC2)sc2nc(N3CCOCC3)c3c(c12)CCCC3 | 37* | 66* | 27 | 40 | -5 | 3 | 10 | 1 | -5 | . | .
CNCc1ccccc1Sc1ccc(O)c(O)c1 | 51* | 98* | 52 | . | . | 11 | 70* | -5 | 95* | 72* | 61*
Cc1c(C(=O)Oc2ccc(-c3cnc4ccccc4n3)cc2)cccc1[N+](=O)[O-] | 8 | 42 | 21 | 5 | 2 | -89 | . | . | . | . | . | HKDC1 act conf=-27
Cc1cccc(N/N=C/c2ccc(O)c(O)c2O)c1 | 36* | 84* | 19 | 1 | 8 | 14 | 17 | 2 | 44 | . | .
COc1ccc(S(=O)(=O)Nc2cc(SCC(=O)O)c(O)c3ccccc23)cc1 | 33* | 110* | 57* | 19 | 1 | 57* | 0 | -2 | 96* | 43 | 33 | HKDC1 act conf=47
CN1CCc2cccc3c2C1Cc1ccc(O)c(O)c1-3 (stereo not given) | 75* | 64* | 5 | 40 | -6 | 4 | 74* | -9 | 46 | . | .
Nc1ccc(N2CCN(c3ccc(F)cc3)CC2)cc1 | 9 | 25 | 15 | -3 | -6 | 4 | . | . | . | . | .
